High-throughput results: PubChem BioAssay, several laboratories
ALR H2O2 inh = blocks human ALR sulfhydryl oxidase activity | 290,000 compounds, 3.8% hits | inhibition, % (concentration not given with the values) | P55789 | AID 485317 | purified ALR, DTT oxidation, H2O2 HRP-luminol luminescence;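 active = mean replicate inhibition above about 79%, with every replicate also reaching it, limit read from the data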
Target sequence (P55789 whole entry, looked up): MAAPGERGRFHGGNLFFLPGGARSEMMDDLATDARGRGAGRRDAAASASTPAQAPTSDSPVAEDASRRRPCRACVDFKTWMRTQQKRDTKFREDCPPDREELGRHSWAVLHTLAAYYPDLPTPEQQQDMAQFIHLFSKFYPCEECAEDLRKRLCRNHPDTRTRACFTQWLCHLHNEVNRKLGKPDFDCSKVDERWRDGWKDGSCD
FAS TE block = blocks the thioesterase domain of human fatty acid synthase. P49327. inhibition, % at 15 µM. recombinant FAS-TE, OMFH fluorogenic substrate, fluorescence endpoint. 360,000 compounds, 0.67% hits;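 active = compounds whose normalised, plate-corrected inhibition of enzyme fluorescence in the single-dose primary screen is 50% or more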
M18AAP inhibitor = blocks P. falciparum M18 aspartyl aminopeptidase; 290,000 compounds, 1.2% hits; AID 1822; inhibition, % at 7.35 µM; recombinant PfM18AAP, H-Glu-NHMec fluorogenic cleavage;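 active = inhibition above the campaign mean inhibition over all tested compounds plus 3 SD, cut at about 28% in these data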
UCH37 inh = inhibitors of human deubiquitinating enzyme UCH37. Q9Y5K5. AID 588478. inhibition, % (no concentration beside the values). purified proteasome/UCH37, Ub-AMC cleavage fluorescence. 330,000 compounds, 0.33% hits;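 active = mean inhibition over replicate wells above about 20%, limit read from the data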
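system = Proteasome-associated human UCH37 deubiquitinase | amount = 0.15 nM proteasome as dispensed | medium = pH 7.4 Tris-HCl (50 mM) with ovalbumin, ATP-MgCl2, DTT | incubation = 30 min preincubation with enzyme, 25 min cleavage at room temperature | detection = AMC fluorescence 355/460 nm | read-out basis = percent inhibition | controls = no-proteasome and no-compound wells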
HDAC3 inhib = blocks human histone deacetylase 3 | O15379 | recombinant HDAC3, fluorogenic peptide/trypsin coupled, fluorescence | inhibition, % at 8.3 µM | 320,000 compounds, 0.15% hits; in the data active = inhibition above about 26%, passing the limit was not always enough
Target sequence (O15379 whole entry, looked up): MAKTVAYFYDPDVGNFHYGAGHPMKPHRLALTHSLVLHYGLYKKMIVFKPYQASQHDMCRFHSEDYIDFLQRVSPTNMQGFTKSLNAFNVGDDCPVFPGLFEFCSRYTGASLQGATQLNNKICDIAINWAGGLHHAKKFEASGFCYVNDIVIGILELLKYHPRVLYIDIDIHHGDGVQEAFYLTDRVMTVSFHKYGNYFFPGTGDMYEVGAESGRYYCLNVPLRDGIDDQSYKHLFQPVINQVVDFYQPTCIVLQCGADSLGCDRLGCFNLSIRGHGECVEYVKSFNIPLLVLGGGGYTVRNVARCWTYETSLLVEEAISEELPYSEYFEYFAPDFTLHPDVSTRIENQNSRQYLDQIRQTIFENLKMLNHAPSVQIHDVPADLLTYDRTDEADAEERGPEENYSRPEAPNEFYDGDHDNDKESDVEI
Rtt109 Vps75 = C. albicans Rtt109 histone acetyltransferase inhibition. Q5AAJ8. purified Rtt109/Vps75, ThioGlo CoA-SH fluorescence, 4 h. inhibition, % at 34.9 µM. 330,000 compounds, 0.16% hits. AID 540336;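 active = inhibition of at least 50% in every replicate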
A number is an active result; i = inactive; nt = no result given. Most compounds without a hit are left out; they make up all but 4.6% or so of the library.

SMILES	ALR H2O2 inh	FAS TE block	M18AAP inhibitor	UCH37 inh	HDAC3 inhib	Rtt109 Vps75
COc1cccc(C=NNC(=O)CCn2cnc3ccccc32)c1	nt	nt	nt	i	nt	nt
COc1ccc(C(=O)NN=Cc2ccc(OC(=O)c3ccccc3)cc2)cc1	nt	nt	nt	i	nt	nt
O=C(CSc1nc2ccccc2o1)c1cc2ccccc2oc1=O	i	i	i	i	i	i
COc1ccc(-n2c(/C=C3\C(=O)N(C)c4ccccc43)nc3ccccc3c2=O)cc1	97	i	i	i	i	i
Cc1cc(Cl)cc(Cl)c1OCC(=O)NCc1ccco1	91	i	i	i	i	i
Cc1cc(C(F)(F)F)cc(NNC(=O)NC(=O)c2ccc(Cl)cc2)n1	i	i	i	i	i	i
CCN(CCCNS(=O)(=O)c1ccc2c(c1)oc(=O)n2C)c1cccc(C)c1	97	i	i	i	i	i
O=c1[nH]c(=S)[nH]c2sccc12	97	i	i	i	i	i
Cc1cccc(C)c1NC(=O)CSc1nnc([C@H](C)NC(=O)OC(C)(C)C)o1	i	i	i	i	i	nt
N#Cc1c(-c2ccccc2)cc(-c2ccc(O)cc2)nc1N	99.3	i	i	i	i	i
CCC(=O)N1CCc2cc(S(=O)(=O)CCC(=O)Nc3ccc(C)cn3)ccc21	98.8	i	i	i	i	i
CCN1/C(=C2/SC(=S)N(NC(C)=O)C2=O)Sc2ccc(Cl)cc21	96.2	i	i	i	i	i
N=c1c(C(=O)NC2CCCC2)cc2c(=O)n3ccccc3nc2n1C1CCCC1	i	i	i	i	i	i
Cc1ccc(C(=O)NC2CC2)cc1S(=O)(=O)N1CCOCC1	i	i	nt	i	i	i
Cc1scc(C(=O)NN=Cc2ccc(OC(C)C)cc2)c1C	nt	nt	nt	i	nt	nt
Cc1ccc(NNC2CC(=O)N(c3cccc(Cl)c3)C2=O)cc1 (centres undefined)	nt	i	i	i	nt	i
Cc1nc2ccccc2n1CC(=O)NN=C/C=C/c1ccccc1	nt	nt	nt	i	nt	nt
CC(=NNC(=O)c1ccc(O)cc1)c1cccc([N+](=O)[O-])c1	nt	nt	nt	i	nt	nt
CC1(C)OC(=O)C(=CNc2cccc(O)c2)C(=O)O1	i	i	i	i	i	i
COC(=O)c1ccccc1NC(=S)NC(=O)c1ccc2c(c1)OCO2	98.1	i	i	i	i	i
Nc1cccc(-c2cn3cccnc3n2)c1	99.1	i	i	i	i	i
CC(=O)Nc1ccc(SCC(=O)Nc2ccc3c(c2)OCCO3)cc1	98	i	nt	i	i	i
Cc1ccc(C(=O)ON=Cc2ccc(N(C)C)cc2)cc1	nt	nt	nt	i	nt	nt
NNC(=O)c1sc2nc(N3CCOCC3)c3c(c2c1N)CCCC3	i	i	i	i	i	nt
O=C(CN1CCCc2ccccc21)NN=Cc1c(O)ccc2ccccc12	nt	nt	nt	i	nt	nt
SMILES	ALR H2O2 inh	FAS TE block	M18AAP inhibitor	UCH37 inh	HDAC3 inhib	Rtt109 Vps75
CC(C)(C)c1ccc(C(=O)C2CCCN(C(=O)CN3CCCC3=O)C2)cc1 (centres undefined)	i	i	i	i	i	i
Cc1cccc(CCN2C(N(C)C)=NC[C@@H]2CC(C)C)c1	i	i	nt	33	i	i
Cn1nc(C(F)(F)F)c(C=NOC(=O)c2ccccc2Cl)c1SCc1ccccc1Cl	nt	nt	nt	i	nt	nt
C(/C=C/c1ccccc1)=NNc1ccc2nncn2n1	nt	nt	nt	i	nt	nt
O=C(NCCCN1CCOCC1)C(=O)NN=Cc1c2ccccc2cc2ccccc12	nt	nt	nt	i	nt	nt
CC(C)CCN1CCN(C2CCN(c3ccccc3)CC2)CC1CCO (centres undefined)	98	i	i	i	i	i
CS(=O)(=O)Cc1nc2ccccc2oc1=O	98.8	i	i	i	i	i
CCc1nnc(N/N=C/c2cccs2)n1N	i	i	52.8	nt	i	i
COc1ccc(Nc2cc(C)c3ccc(O)cc3n2)cc1	99	i	i	i	nt	i
Cc1ccc(CSCC(=O)N2CCN(c3ccccc3)CC2)cc1	i	i	i	i	i	i
CCOc1cccc2cc(C(=O)Nc3nccs3)c(=O)oc12	i	i	i	i	i	i
CC(=NNC(=O)c1c(Cl)c(C)nn1C)c1cccc(NC(=O)c2cccc(F)c2)c1	nt	nt	nt	i	nt	nt
CCOCCCNC(=O)c1ccc2c(c1)N(Cc1ccccc1)C(=O)CS2=O (centres undefined)	i	i	28	i	i	i
O=C(NN=Cc1ccc(Cl)s1)C(O)c1ccccc1 (centres undefined)	nt	nt	nt	i	nt	nt
O=C(N/N=C/c1ccc(O)cc1)NC12CC3CC(CC(C3)C1)C2	93	i	i	nt	i	i
Cc1cccn2cc(-c3ccc(F)cc3)nc12	96	i	i	i	i	i
O=C1N[C@H](Cc2ccccc2)COC(=O)[C@@H](Cc2ccc(F)cc2)CC/C=C/C[C@H]1CC(=O)N(CCO)Cc1ccccc1	i	i	nt	22	29	i
Cc1cccc(C(=O)NC(=S)NNC(=O)c2ccc(Cl)cc2)c1	96.1	i	i	i	i	i
CC1=NN(c2cccc(C(=O)O)c2)C(=O)/C1=C\C=C\c1ccco1	83	i	i	i	i	i
COC(=O)c1ccccc1NC(=O)c1ccc2c(c1)OCCO2	i	i	i	i	i	i
O=C1C2C3C=CC(C3)C2C(=O)N1c1cccc(N2C(=O)C3C4C=CC(C4)C3C2=O)n1 (centres undefined)	i	i	i	i	i	i
O=C1CC(c2ccc(O)c(O)c2)Oc2c1ccc(O)c2O (centres undefined)	98	i	nt	i	i	i
CC(C)c1nnc(NC(=O)COc2ccc3c(c2)OCO3)s1	i	i	i	i	i	i
COc1ccc(/C=N/N=C2/NC(=O)C(CC(=O)O)S2)cc1OCc1ccc(Cl)cc1Cl (centres undefined)	i	i	i	nt	i	i
Cc1ccc(NC2=Nc3ccccc3N3C2=Nc2c(c(C)nn2-c2ccccc2)C3c2ccc(O)c(O)c2)cc1 (centres undefined)	nt	i	i	i	nt	i
SMILES	ALR H2O2 inh	FAS TE block	M18AAP inhibitor	UCH37 inh	HDAC3 inhib	Rtt109 Vps75
Cc1ccc(C=NNC(=O)c2ccccn2)o1	nt	nt	nt	i	nt	nt
COCCCN1CCc2[nH]c(=S)[nH]c(=O)c2C1	nt	i	i	nt	nt	i
COc1ccc2c(C=NNc3ccc(C(=O)O)cc3)c[nH]c2c1	nt	nt	nt	i	nt	nt
CCN(CC)C(=S)SSC(=S)N(CC)CC	97	i	36	i	i	150
CCOCc1nnc(NC(=O)CSc2ccccc2)s1	i	i	i	i	i	i
O=C(c1ccoc1)N1CCC2(CC1)Oc1ccc(Cl)cc1C(=O)C21CC(c2ccc(Cl)cc2)=NO1 (centres undefined)	i	i	nt	i	i	i
CC(C)c1ccc(NC2CCCN(C(=O)CCc3cnn(C)c3)C2)cc1 (centres undefined)	98.4	i	i	i	i	i
Clc1ccc(/C=N\Nc2ccccc2)cc1	98.6	i	i	nt	i	i
Oc1ccccc1C=Nc1c(-c2ccco2)nc2ccccn12	nt	nt	nt	i	nt	nt
COc1ccc(C=NNC(=O)CN2CCSCC2)cc1C	nt	nt	nt	i	nt	nt
CC1(C)CC(=O)C(C(c2ccco2)C2C(=O)CC(C)(C)CC2=O)C(=O)C1	83.5	i	i	i	i	i
